Data as given in ChEMBL document CHEMBL4196108, “5-Aroylindoles Act as Selective Histone Deacetylase 6 Inhibitors Ameliorating Alzheimer's Disease Phenotypes” (J Med Chem, 2018).
Activity calls are given as the source filed them. No cut-off for these calls is given here.

What was measured:
[1] = biological target: T1, Protein deacetylase HDAC6 (Homo sapiens) (UniProt Q9UBN7); assay: Inhibition of HDAC6 in human SH-SY5Y cells transfected with pCAX FLAG APP and pRK5-EGFP-Tau P301L plasmids assessed as suppression of phosphorylated tau P301L mutant-induced apoptosis by measuring accumulation at sub-G1 phase at 0.01 uM after 24 hrs by propidium iodide staining-based flow cytometry (reference value: 22.01%); format: cell-based; set-up: scale not given: the % may be the effect or the level left
T1 sequence (whole entry): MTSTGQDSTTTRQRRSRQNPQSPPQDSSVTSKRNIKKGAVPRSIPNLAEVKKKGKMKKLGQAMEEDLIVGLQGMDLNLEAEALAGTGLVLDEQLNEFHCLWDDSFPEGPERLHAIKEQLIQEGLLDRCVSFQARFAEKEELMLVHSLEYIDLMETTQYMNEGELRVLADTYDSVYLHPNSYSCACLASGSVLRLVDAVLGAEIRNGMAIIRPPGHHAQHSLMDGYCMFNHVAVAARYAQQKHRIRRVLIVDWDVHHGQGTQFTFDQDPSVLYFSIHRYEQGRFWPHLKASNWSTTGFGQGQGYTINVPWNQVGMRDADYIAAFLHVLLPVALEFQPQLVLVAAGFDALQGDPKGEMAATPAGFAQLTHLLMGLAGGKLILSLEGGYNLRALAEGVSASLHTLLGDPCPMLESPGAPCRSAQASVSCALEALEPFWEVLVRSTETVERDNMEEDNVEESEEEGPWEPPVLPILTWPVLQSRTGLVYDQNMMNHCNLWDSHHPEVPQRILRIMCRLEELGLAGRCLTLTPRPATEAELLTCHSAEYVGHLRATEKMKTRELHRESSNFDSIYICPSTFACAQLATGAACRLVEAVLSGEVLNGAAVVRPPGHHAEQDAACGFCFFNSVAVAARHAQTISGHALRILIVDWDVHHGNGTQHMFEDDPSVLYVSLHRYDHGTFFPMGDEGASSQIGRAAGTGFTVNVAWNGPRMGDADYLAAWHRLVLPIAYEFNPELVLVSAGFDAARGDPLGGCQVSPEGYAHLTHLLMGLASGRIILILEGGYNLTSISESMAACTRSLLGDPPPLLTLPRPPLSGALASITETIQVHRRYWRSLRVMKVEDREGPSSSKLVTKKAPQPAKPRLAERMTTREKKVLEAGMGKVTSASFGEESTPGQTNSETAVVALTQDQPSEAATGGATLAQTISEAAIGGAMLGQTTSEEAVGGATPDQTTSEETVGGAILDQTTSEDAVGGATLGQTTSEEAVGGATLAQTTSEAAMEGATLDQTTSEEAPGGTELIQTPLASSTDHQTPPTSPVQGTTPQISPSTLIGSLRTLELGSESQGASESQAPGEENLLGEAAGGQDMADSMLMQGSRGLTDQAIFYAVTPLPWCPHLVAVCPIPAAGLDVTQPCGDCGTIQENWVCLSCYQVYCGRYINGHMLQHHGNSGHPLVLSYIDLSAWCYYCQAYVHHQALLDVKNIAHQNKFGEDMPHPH

[2] = tested on: Rattus norvegicus; assay: Reversal of scopolamine-induced spatial memory impairment in Wistar rat assessed as reduction in escape latency in hidden platform at 25 mg/kg, po administered once daily for 1 week followed by scopolamine challenge 90 mins prior to test by Morris water maze test; format: functional, organism-based
How it was run: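 Male Wistar rats, 7 weeks old, dosed orally at 25 mg/kg in 1% carboxymethyl cellulose/0.5% Tween 80 once daily. Scopolamine 1 mg/kg i.p. 90 min before test trial (controls excluded). Morris water maze (hidden platform escape latency), elevated plus maze (started at open-arm end, time to closed arm), then CA1 phospho-tau Ser396/Ser404 immunohistochemistry.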

[3] = Ratio of drug level in brain to plasma in Sprague-Dawley rat at 50 mg/kg, po after 1 hr; format: ADME, organism-based; conditions: read-out: BPR
[4] = tested on: Mus musculus; assay: In vivo inhibition of HDAC6 in 3xTg-AD transgenic mouse brain hippocampal CA1 region assessed as downregulation of scopolamine-mediated increase in Tau phosphorylation at Ser396 residue at 50 mg/kg, po administered daily for 3 months by immunohistochemical analysis; format: functional, organism-based
How it was run: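 Female 3xTg-AD mice, standard diet to 6 months of age, then 50 mg/kg orally once daily for three months; memantine 30 mg/kg in water as comparator. Brains removed and hippocampal CA1 sections immunostained for acetyl-α-tubulin and phospho-tau Ser396 and Ser404. Mean ± STD; one-way ANOVA.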

[5] = tested on: Mus musculus; assay: In vivo inhibition of HDAC6 in 3xTg-AD transgenic mouse brain hippocampal CA1 region assessed as downregulation of scopolamine-mediated increase in Tau phosphorylation at Ser404 residue at 50 mg/kg, po administered daily for 3 months by Western blot analysis; format: functional, organism-based
How it was run: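 Female 3xTg-AD mice, fed standard diet to 6 months of age, then dosed orally at 50 or 100 mg/kg once daily for three months. Brains removed; hippocampal tissue lysates immunoblotted for acetyl-α-tubulin and phospho-tau Ser396 and Ser404. Mean ± STD; one-way ANOVA.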

[6] = tested on: Mus musculus; assay: Toxicity in Balb/c mouse assessed as increase in body weight at 100 to 1000 mg/kg/day, ip administered for 6 days followed by 1 week recovery; format: organism-based; conditions: in vivo
How it was run: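 Male Balb/c mice given 100, 500 or 1000 mg/kg/day i.p. for 6 days, then 1 week recovery; six vehicle-injected mice as controls. Body weight and survival recorded daily.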

[7] = biological target: T1, Protein deacetylase HDAC6 (Homo sapiens); assay: Inhibition of HDAC6 in human SH-SY5Y cells transfected with pCAX FLAG APP and pRK5-EGFP-Tau P301L plasmids assessed as reduction in formed Tau P301L mutant aggregates level at 1 uM after 24 hrs by Western blot analysis; format: cell-based
How it was run: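 Cotransfected SH-SY5Y cells (1 × 10^7) treated 24 h at 1 µM, lysed in sucrose/HEPES pH 7.2 buffer; 190,000 g supernatant = cytosol. Pellet treated with 5 µM nocodazole, re-spun; residual pellet extracted with sodium carbonate pH 11.5 and washed in 1% SDS to give aggregate fraction. Equal protein by SDS-PAGE immunoblot.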

[8] = biological target: T1, Protein deacetylase HDAC6 (Homo sapiens); assay: Inhibition of HDAC6 in human SH-SY5Y cells transfected with pCAX FLAG APP and pRK5-EGFP-Tau P301L plasmids assessed as inhibition of Tau P301L mutant phosphorylation at Ser404 residue at 1 uM after 24 hrs by Western blot analysis; format: cell-based
How it was run: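 SH-SY5Y or Neuro-2a cells cotransfected 24 h with pCAX APP695 and pRK5-EGFP-Tau P301L, then treated 24 h at 1 µM. 20 µg lysate protein immunoblotted for APP and phospho-tau Ser396/Ser404. Mean ± STD of three independent experiments; Student's t-test.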

[9] = biological target: T1, Protein deacetylase HDAC6 (Homo sapiens); assay: Inhibition of HDAC6 in human SH-SY5Y cells assessed as increase in acetylation of alpha-tubulin at 0.1 to 1 uM after 24 hrs by Western blot analysis; format: cell-based
How it was run: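 SH-SY5Y cells in MEM with 10% FBS at 37 °C, 5% CO2, treated 24 h at 0.1–1 µM. Lysates in HEPES/Triton buffer; 20 µg protein run on SDS-PAGE and immunoblotted for acetyl-α-tubulin, α-tubulin, acetyl-histone H3 and histone H3 with ECL detection.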

With `COc1ccc(C(=O)c2ccc3c(ccn3Cc3ccc(C(=O)NO)cc3)c2)cc1` the Activity [1] was 15.6%, the Activity [2] was “Active” and the Kp at 1 h [3] was 1.19. The inhibition [4] was “Active”, the inhibition [5] was “Active” and the Activity [6] was “Non-Toxic”. For the same compound, the inhibition [7] was “Active”, the inhibition [8] was “Active” and the inhibition [9] was “Active”.
